Among the data in ChEMBL document CHEMBL3593206, “SAR Studies of Exosite-Binding Substrate-Selective Inhibitors of A Disintegrin And Metalloprotease 17 (ADAM17) and Application as Selective in Vitro Probes” (J Med Chem, 2015) are inhibition and IC50 values, retold here.

Assay [1] concerns the target T1, Disintegrin and metalloproteinase domain-containing protein 10 (Homo sapiens) (UniProt O14672).
T1 sequence (whole entry): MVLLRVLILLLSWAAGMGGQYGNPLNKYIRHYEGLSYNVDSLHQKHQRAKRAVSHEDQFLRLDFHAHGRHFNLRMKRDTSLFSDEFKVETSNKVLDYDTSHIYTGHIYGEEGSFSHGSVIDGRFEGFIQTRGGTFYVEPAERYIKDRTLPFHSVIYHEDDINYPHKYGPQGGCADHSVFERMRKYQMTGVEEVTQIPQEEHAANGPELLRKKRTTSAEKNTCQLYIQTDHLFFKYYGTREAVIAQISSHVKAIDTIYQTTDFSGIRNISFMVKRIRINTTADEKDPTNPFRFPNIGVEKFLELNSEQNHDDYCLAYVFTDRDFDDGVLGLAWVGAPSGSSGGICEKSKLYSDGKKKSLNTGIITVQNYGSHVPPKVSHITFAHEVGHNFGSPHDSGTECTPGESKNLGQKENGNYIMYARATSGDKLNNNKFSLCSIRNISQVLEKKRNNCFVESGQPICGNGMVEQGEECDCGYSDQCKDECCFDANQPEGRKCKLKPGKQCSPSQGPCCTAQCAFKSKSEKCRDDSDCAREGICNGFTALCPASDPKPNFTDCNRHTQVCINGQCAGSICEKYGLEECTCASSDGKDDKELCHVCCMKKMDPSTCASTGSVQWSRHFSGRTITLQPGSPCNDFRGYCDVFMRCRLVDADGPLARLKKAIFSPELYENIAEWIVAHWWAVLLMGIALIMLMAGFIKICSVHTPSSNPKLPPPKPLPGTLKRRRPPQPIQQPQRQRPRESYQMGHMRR
Description: Inhibition of ADAM10 (unknown origin) at 100 uM preincubated for 30 mins followed by substrate addition measured every 30 mins for 2 hrs by fluorescence assay relative to control. Put shortly:
(§1)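 Enzyme at 30 nM (3× solution) in 10 mM Hepes, 0.001% Brij-35, pH 7.5. Inhibitor series of 10 points, 1:3, from 300 μM, preincubated 30 min at RT. Glycosylated substrate added from a 30 μM 3× solution. Fluorescence (ex 360/em 460 nm) read every 30 min for 2 h. Inhibition taken from hydrolysis rates against substrate-only and substrate-plus-enzyme wells.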

Assay [2] concerns the target 72 kDa type IV collagenase (Homo sapiens, UniProt P08253). The assay can be described thus: Inhibition of MMP2 (unknown origin) using Mca-KLPGL-Dnp-AR as substrate at 100 uM preincubated for 30 mins followed by substrate addition measured after 1 hr by fluorescence assay relative to control. The essentials: (§2)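 Inhibitor as 10-point 1:3 dilutions from 300 μM, 30 min at RT. Substrate added from a 30 μM 3× solution. Single fluorescence read (ex 324/em 393 nm) after 1 h at RT.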

Assay [3] has as its target Neutrophil collagenase (Homo sapiens, UniProt P22894). Description: Inhibition of MMP8 (unknown origin) using Mca-KLPGL-Dnp-AR as substrate at 100 uM preincubated for 30 mins followed by substrate addition measured after 1 hr by fluorescence assay relative to control. Put shortly: as §2
The target in assay [4] is Matrix metalloproteinase-9 (Homo sapiens, UniProt P14780). The assay can be described thus: Inhibition of MMP9 (unknown origin) using Mca-KLPGL-Dnp-AR as substrate at 100 uM preincubated for 30 mins followed by substrate addition measured after 1 hr by fluorescence assay relative to control. Put shortly: as §2
Chain of Matrix metalloproteinase-9 (P14780 whole entry): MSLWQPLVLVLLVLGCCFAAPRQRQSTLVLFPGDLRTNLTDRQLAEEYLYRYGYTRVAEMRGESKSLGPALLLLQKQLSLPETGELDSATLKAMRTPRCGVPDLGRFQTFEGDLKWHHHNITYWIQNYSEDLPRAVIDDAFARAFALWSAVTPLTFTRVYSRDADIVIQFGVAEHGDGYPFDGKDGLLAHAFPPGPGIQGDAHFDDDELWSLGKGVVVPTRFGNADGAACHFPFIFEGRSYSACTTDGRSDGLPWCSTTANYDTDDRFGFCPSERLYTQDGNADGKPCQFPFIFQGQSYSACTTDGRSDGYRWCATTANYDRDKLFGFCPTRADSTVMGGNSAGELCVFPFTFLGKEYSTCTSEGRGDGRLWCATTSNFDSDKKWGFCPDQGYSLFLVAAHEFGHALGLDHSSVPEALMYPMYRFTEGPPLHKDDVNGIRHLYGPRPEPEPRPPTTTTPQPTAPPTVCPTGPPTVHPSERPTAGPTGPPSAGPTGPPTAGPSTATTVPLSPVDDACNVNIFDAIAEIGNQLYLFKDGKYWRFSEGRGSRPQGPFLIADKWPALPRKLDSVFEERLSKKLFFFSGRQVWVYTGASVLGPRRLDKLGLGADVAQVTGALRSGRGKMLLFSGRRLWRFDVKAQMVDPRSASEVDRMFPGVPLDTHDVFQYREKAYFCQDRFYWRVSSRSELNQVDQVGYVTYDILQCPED
For assay [5], the target named is Matrix metalloproteinase-14 (Homo sapiens, UniProt P50281). The assay can be described thus: Inhibition of MMP14 (unknown origin) using Mca-KLPGL-Dnp-AR as substrate at 100 uM preincubated for 30 mins followed by substrate addition measured after 1 hr by fluorescence assay relative to control.
Assay [6] concerns the target T2, Disintegrin and metalloproteinase domain-containing protein 17 (Homo sapiens, UniProt P78536). Description: Inhibition of ADAM17 (unknown origin) at 100 uM preincubated for 30 mins followed by substrate addition measured every 30 mins for 2 hrs by fluorescence assay relative to control. The essentials: as §1
Assay [7] has as its target T2, Disintegrin and metalloproteinase domain-containing protein 17. The assay can be described thus: Inhibition of ADAM17 in human THP1 cells assessed as inhibition of LPS-stimulated TNFalpha cleavage at 25 uM after 1 hr by AlphaScreen assay relative to control. To be noted: THP-1. The assay is classed as cell-based. The essentials:
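THP-1 cells grown in RPMI 1640 with 10% FBS and 0.05 mM 2-mercaptoethanol; 3000 cells per well. Compound given in 3% DMSO for 1 h, then LPS added (1 μg/mL final) and cells incubated overnight at 37 °C. TNFα detected by AlphaScreen using anti-TNFα acceptor beads and streptavidin donor beads, each step 1 h in the dark at RT.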

For assay [8] the target is unchanged. Description: Inhibition of ADAM17 in human A549 cells assessed as inhibition of PMA-stimulated heregulin shedding at 40 uM incubated for 1 hr followed by PMA stimulation measured after 1 hr. The assay is classed as cell-based. Put shortly: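 Heregulin shedding in A549 cells, with all compounds tested at 40 μM.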
Assay [9] deals with T1, Disintegrin and metalloproteinase domain-containing protein 10 (Homo sapiens). The assay can be described thus: Inhibition of ADAM10 in human A549 cells assessed as inhibition of betacellulin shedding at 40 uM after 1 hr by ELISA. The assay is classed as cell-based. Put shortly:
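A549 cells were tested for betacellulin shedding at 40 μM, with Marimastat at 10 μM as control.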
Background: An ELISA detects its analyte on a solid surface through an enzyme-linked reagent.

Assay [10] deals with T2, Disintegrin and metalloproteinase domain-containing protein 17. Description: Inhibition of ADAM17 in human A549 cells assessed as effect on PMA-stimulated TGFalpha shedding up to 100 uM preincubated for 1 hr followed by PMA stimulation measured after 1 hr by ELISA. The assay is classed as cell-based. Put shortly:
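TGFα shedding from PMA-treated A549 cells tested up to 100 μM. Marimastat at 10 μM served as control, with a non-PMA-treated control included; soluble TGFα measured in the supernatant.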

Assay [11] deals with T3, Disintegrin and metalloproteinase domain-containing protein 10 (Homo sapiens, UniProt O14672).
T3 sequence (O14672 whole entry): T1 sequence (whole entry)
Description: Inhibition of ADAM10 (unknown origin) preincubated for 30 mins followed by substrate addition measured every 30 mins for 2 hrs by fluorescence assay. Put shortly:
as §1

Assay [12] addresses T2, Disintegrin and metalloproteinase domain-containing protein 17. Description: Inhibition of ADAM17 (unknown origin) preincubated for 30 mins followed by substrate addition measured every 30 mins for 2 hrs by fluorescence assay. The essentials:
as §1

Structures are written as SMILES.

T2 sequence (P78536 whole entry, the tested form may be a part): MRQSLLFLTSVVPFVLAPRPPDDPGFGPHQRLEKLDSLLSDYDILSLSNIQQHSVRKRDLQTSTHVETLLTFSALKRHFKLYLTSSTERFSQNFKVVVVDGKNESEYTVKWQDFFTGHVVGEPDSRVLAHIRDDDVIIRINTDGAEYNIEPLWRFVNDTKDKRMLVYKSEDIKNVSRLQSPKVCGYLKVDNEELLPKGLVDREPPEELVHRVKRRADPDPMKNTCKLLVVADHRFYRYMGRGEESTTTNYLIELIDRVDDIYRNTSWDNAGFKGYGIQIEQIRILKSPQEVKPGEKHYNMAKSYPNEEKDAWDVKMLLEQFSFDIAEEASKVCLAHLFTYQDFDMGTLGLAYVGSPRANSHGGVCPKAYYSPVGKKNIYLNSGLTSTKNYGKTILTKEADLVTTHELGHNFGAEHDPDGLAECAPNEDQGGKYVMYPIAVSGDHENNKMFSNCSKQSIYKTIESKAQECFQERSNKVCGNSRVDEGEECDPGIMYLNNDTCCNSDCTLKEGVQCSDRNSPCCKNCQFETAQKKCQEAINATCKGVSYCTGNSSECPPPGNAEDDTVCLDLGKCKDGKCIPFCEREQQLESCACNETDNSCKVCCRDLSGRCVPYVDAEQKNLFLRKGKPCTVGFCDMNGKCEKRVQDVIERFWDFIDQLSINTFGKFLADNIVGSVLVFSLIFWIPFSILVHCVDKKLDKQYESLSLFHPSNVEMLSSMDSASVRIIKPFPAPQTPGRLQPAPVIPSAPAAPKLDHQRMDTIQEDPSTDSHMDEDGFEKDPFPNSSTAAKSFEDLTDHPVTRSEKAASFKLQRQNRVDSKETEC
Chain of 72 kDa type IV collagenase (P08253 110-660 limits assumed): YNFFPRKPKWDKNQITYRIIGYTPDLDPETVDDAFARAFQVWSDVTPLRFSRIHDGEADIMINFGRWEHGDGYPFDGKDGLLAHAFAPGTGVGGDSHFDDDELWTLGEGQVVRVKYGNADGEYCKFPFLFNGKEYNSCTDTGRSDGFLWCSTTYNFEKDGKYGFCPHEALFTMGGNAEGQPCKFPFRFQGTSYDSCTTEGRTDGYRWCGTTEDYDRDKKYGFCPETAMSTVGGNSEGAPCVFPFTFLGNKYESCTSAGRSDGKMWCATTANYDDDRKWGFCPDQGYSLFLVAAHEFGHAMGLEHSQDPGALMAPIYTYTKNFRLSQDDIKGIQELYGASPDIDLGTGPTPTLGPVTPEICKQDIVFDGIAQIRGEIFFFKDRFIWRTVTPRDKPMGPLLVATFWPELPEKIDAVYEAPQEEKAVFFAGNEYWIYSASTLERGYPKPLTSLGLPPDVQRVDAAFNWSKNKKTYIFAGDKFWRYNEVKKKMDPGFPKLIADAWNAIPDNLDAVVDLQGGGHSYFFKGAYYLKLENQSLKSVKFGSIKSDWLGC
Chain of Neutrophil collagenase (P22894 101-467 limits assumed): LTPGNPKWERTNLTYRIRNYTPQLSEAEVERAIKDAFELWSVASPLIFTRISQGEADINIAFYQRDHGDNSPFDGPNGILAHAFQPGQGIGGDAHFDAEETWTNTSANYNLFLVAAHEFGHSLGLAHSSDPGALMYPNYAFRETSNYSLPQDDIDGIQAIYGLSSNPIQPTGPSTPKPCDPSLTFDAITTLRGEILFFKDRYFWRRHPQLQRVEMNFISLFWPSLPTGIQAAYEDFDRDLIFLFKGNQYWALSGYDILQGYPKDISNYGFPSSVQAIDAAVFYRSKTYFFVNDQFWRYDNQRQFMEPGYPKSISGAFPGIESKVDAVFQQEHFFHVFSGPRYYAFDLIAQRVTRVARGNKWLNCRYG

In the case of `O=C1NCC(Cc2ccccc2)N(C[C@@H]2CCCN2C[C@@H](CC2CCCCC2)N2C[C@H](Cc3ccccc3)N(CCc3ccccc3)C(=O)C2=O)C1=O` (single isomer, unassigned), the inhibition (as a rule, the change of the read-out against control, counted positive when it falls) in [1] turned out to be 0%; in assay [2], 0%; in assay [3] it was 0%; in [4], 0%; in assay [5] it was 0%; in assay [6] it was 100%. Besides, the inhibition in [7] is 0%; in [8] it was 34%; in assay [9], 0%; in [10] it was 0%.

`CCC[C@H]1CNC(=O)C(=O)N1C[C@@H]1CCCN1C[C@H](Cc1ccc(O)cc1)N1C[C@H](Cc2ccc(O)cc2)N(CC2CCCC2)C(=O)C1=O`: the IC50 (commonly the concentration that inhibits the measured activity by half) in [11] was above 100 µM; in assay [12] it was 35 µM.

On to `O=C1NC[C@@H](Cc2ccc3ccccc3c2)N(C[C@@H]2CCCN2C[C@H](Cc2ccc(O)cc2)N2C[C@H](Cc3ccc4ccccc4c3)N(CCC34CC5CC(CC(C5)C3)C4)C(=O)C2=O)C1=O`, for which the IC50 was above 100 µM in assay [11] and 8.4 µM in [12].

Regarding `CCC[C@H]1CNC(=O)C(=O)N1C[C@@H]1CCCN1C[C@H](Cc1ccc(O)cc1)N1C[C@H](Cc2ccc(O)cc2)N(CC2CCCCC2)C(=O)C1=O`, the results for the IC50 in assay [11] and in assay [12] were above 100 µM and 29 µM, respectively.

For the molecule `CCC[C@H]1CNC(=O)C(=O)N1C[C@@H]1CCCN1C[C@H](Cc1ccc(O)cc1)N1C[C@H](Cc2ccc(O)cc2)N(CC2CCC2)C(=O)C1=O`, the IC50 is above 100 µM in assay [11] and 94 µM in [12].

In the case of `CCC[C@H]1CNC(=O)C(=O)N1C[C@@H]1CCCN1C[C@H](Cc1ccc(O)cc1)N1C[C@H](Cc2ccc3ccccc3c2)N(CCC23CC4CC(CC(C4)C2)C3)C(=O)C1=O`, the values for the IC50 in assay [11] and in [12] were above 100 µM and 10 µM, respectively.

`O=C1NC[C@@H](Cc2ccc3ccccc3c2)N(C[C@@H]2CCCN2C[C@H](Cc2ccc(O)cc2)N2C[C@@H](Cc3ccc(O)cc3)N(CCC34CC5CC(CC(C5)C3)C4)C(=O)C2=O)C1=O`: the IC50 was above 100 µM in [11] and 15 µM in [12].

Regarding `CCC[C@H]1CNC(=O)C(=O)N1C[C@@H]1CCCN1C[C@H](Cc1ccc(O)cc1)N1C[C@@H](Cc2ccc(O)cc2)N(CCC23CC4CC(CC(C4)C2)C3)C(=O)C1=O`, the IC50 in assay [11] is above 100 µM; in assay [12], 5.4 µM.

Turning to `CCCC[C@H]1CN([C@@H](Cc2ccc(O)cc2)CN2CCC[C@H]2CN2C(=O)C(=O)NC[C@@H]2CCC)C(=O)C(=O)N1CCC12CC3CC(CC(C3)C1)C2`, the values for the IC50 in assay [11] and in assay [12] were above 100 µM and 6.5 µM, respectively.

In the case of `CCC[C@H]1CNC(=O)C(=O)N1C[C@@H]1CCCN1C[C@H](Cc1ccc(O)cc1)N1C[C@H](Cc2ccc(O)cc2)N(CCC23CC4CC(CC(C4)C2)C3)C(=O)C1=O`, the IC50 is above 100 µM in assay [11] and 5.9 µM in assay [12].

In the case of `O=C1NC[C@@H](Cc2ccc3ccccc3c2)N(C[C@@H]2CCCN2C[C@H](Cc2ccc(O)cc2)N2C[C@@H](Cc3ccc4ccccc4c3)N(CCC34CC5CC(CC(C5)C3)C4)C(=O)C2=O)C1=O`, the results for the IC50 in [11] and in [12] were above 100 µM and 5.7 µM, respectively.

As to `O=C1NC[C@@H](Cc2ccc3ccccc3c2)N(C[C@@H]2CCCN2C[C@H](Cc2ccc(O)cc2)N2C[C@H](Cc3ccc(O)cc3)N(CCC34CC5CC(CC(C5)C3)C4)C(=O)C2=O)C1=O`, the IC50 was above 100 µM in assay [11] and 8.1 µM in [12].

As for `CCC[C@H]1CNC(=O)C(=O)N1C[C@@H]1CCCN1C[C@H](Cc1ccc(O)cc1)N1C[C@H](Cc2ccc(O)cc2)N(CC23CC4CC(CC(C4)C2)C3)C(=O)C1=O`, the IC50 in assay [11] was above 100 µM; in [12], 10 µM.

Regarding `CCC[C@H]1CNC(=O)C(=O)N1C[C@@H]1CCCN1C[C@H](Cc1ccc(O)cc1)N1C[C@@H](Cc2ccc3ccccc3c2)N(CCC23CC4CC(CC(C4)C2)C3)C(=O)C1=O`, the IC50 in assay [11] is above 100 µM; in assay [12], 7.9 µM.

As for `CCC[C@H]1CNC(=O)C(=O)N1C[C@@H]1CCCN1C[C@H](Cc1ccc(O)cc1)N1C[C@H](Cc2ccc(O)cc2)N(CC(CC)c2ccccc2)C(=O)C1=O` (stereo not given in full), the IC50 in assay [11] is above 100 µM; in assay [12], 15 µM.

Regarding `CCC[C@H]1CNC(=O)C(=O)N1C[C@@H]1CCCN1C[C@H](Cc1ccc(O)cc1)N1C[C@H](Cc2ccc(O)cc2)N(CC2CCC(C(C)(C)C)CC2)C(=O)C1=O` (stereo not given in full), the figures for the IC50 in assay [11] and in [12] were above 100 µM and 10 µM, respectively.
